Assay outcomes from PubChem.
Compounds with a hit are over-represented: about 3.1% of the library has one in this group of screens.
EWS-Fli inh: blocks EWS/Fli oncoprotein-driven transcription. inhibition, % at 12.6 µM. A673 NR0B1-luciferase reporter, viability-normalised. 350,000 tested, 0.67% active;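 active means mean inhibition of at least 50% after viability correction, with every replicate also passing that limit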;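 further: firefly luciferase signal divided by Alamar Blue viability fluorescence both relative to DMSO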
FN deposition inh: fibronectin deposition inhibition | AH1F fibroblasts, Alexa488-fibronectin deposition fluorescence, overnight | AID 743247 | inhibition, % at 12.6 µM | 350,000 tested, 0.086% active;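 active means mean inhibition across replicates of 30% or more, regardless of how many single replicates reach that level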;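 further: positive control wells lacked labelled fibronectin entirely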
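Material: AH1F fibroblasts assembling fluorescent fibronectin matrix; amount: 10000 AH1F cells/well; medium: DMEM, 2% serum; reagent: Alexa488-fibronectin, 24 nM final in well; dosing: single compound dose, delivered by pin transfer; incubation: 1 h adhesion, overnight exposure; detection: fluorescence after three HBSS washes, excitation 485 nm, emission 525 nm; measure: fibronectin deposition inhibition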
PAX8 inh HTS: lowers PAX8-driven luciferase in RMG-I cells | AID 652154 | 360,000 tested, 1.2% active | RMG-I TPO-luciferase reporter, SteadyGlo, 24 h | inhibition, % at 12.6 µM;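 active means mean replicate inhibition at least 60% with every replicate also reaching 60%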;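 further: luciferase light reporting Pax8 driven TPO promoter activity; plate controls were median of neutral control wells for no effect and mitoxantrone controls for full effect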
PGC1a acetyl inh: PGC1a acetylation modulation, inhibitor mode | U2OS PGC1a acetylation, AlphaScreen anti-acetyl-lysine; with virally co-expressed GCN5 acetyltransferase | inhibition, % at 15.6 µM | 350,000 tested, 0.17% active | AID 651687;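 active means every replicate shows inhibition of at least 40%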;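 further: 0% = neutral control wells and 100% = positive control wells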
FGF22 binding: binders of recombinant human FGF22 by thermal shift; 340,000 tested, 1.5% active; activity (Tm shift, normalised), % at 9.99 µM; Q9HCT0; SYPRO orange fluorescence; percent of sucrose octasulfate shift, DMSO zero;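 active means mean Tm shift, scaled 0 neutral to 100 positive control, at about 1.3% or above, every replicate too, limit read from the data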
Target sequence (Q9HCT0 whole entry, looked up): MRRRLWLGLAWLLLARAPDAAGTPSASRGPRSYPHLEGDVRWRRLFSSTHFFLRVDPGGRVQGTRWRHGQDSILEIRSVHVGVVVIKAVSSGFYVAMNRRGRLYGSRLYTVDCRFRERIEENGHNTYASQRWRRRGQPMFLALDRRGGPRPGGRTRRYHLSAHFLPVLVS
Env fusion inh: inhibitors of HIV Env-mediated cell fusion; HeLa-JRFL Env/CEM21 cell fusion, luciferase; inhibition, % at 12.3 µM; 360,000 tested, 1.1% active; AID 651610;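 active means mean replicate inhibition score of at least 50 and every replicate individually at or above 50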;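 further: 0% = plate neutral controls and 100% = maraviroc near 300 nM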
* hit, by the source's call; ? = inconclusive; . = not tested or not shown; [ ] = dose if it differs, or a comment.

SMILES	EWS-Fli inh	FN deposition inh	PAX8 inh HTS	PGC1a acetyl inh	FGF22 binding	Env fusion inh
O=C(CN(Cc1ccccc1Cl)S(=O)(=O)c1ccc(Cl)cc1)N/N=C/c1ccc(C(=O)O)cc1	1	7	-6	2	1.5*	-20
Cn1nnnc1SCC(=O)NNC(=O)c1ccc(Cl)cc1	0	14	3	9	44*	-6
CCCN(C)C[C@@H]1Oc2cc(C#Cc3ccncc3)ccc2S(=O)(=O)N([C@@H](C)CO)C[C@@H]1C	23	-9	.	-7	0	-19[16.7 µM]
Cc1ccc(S(=O)(=O)Nc2ccc3c(c2)C(=O)N([C@@H](C)CO)C[C@@H](C)[C@H](CN(C)S(C)(=O)=O)OCCCC[C@@H](C)O3)cc1	-8	3	-12	-4	0	0[16.7 µM]
C[C@H]1CN([C@@H](C)CO)C(=O)Cc2cc(NC(=O)Nc3ccc4c(c3)OCO4)ccc2O[C@H]1CN(C)Cc1ccc(-c2ccccc2)cc1	0	.	-5	-7	0	11[16.7 µM]
O=C(c1ccccc1)N1CCC(c2nc(-c3ccc(S(=O)(=O)NCC4CCCO4)cc3)no2)CC1 (centres undefined)	.	8	.	.	.	87*
C[C@@H]1CCCCO[C@@H](CN(C)Cc2ccc3c(c2)OCO3)[C@@H](C)CN([C@@H](C)CO)C(=O)c2cc(NC(=O)Nc3ccc(C(F)(F)F)cc3)ccc2O1	4	2	77*	7	-1	?
CCN(C[C@@H]1N[C@@H](CO)[C@@H]1c1ccc(C2=CCCC2)cc1)C(=O)c1ccncc1	-8	.	-8	-5	0	.
COCC#Cc1cnc2c(c1)C(=O)N([C@@H](C)CO)C[C@H](C)[C@@H](CN(C)Cc1ccccc1F)O2	5	1	.	7	0	-8[16.7 µM]
CNCc1ccccc1Sc1ccc(O)c(O)c1	-4	-1	76*	.	-1	.
CCCCOc1ccc(C(=O)N/C(=C/c2cccc([N+](=O)[O-])c2)C(=O)O)cc1	10	-2	15	13	52*	7
Cc1noc(C)c1S(=O)(=O)Nc1ccc2c(c1)C(=O)N([C@@H](C)CO)C[C@@H](C)[C@@H](CN(C)Cc1ccncc1)OCCCC[C@H](C)O2	6	.	8	15	0	1[16.7 µM]
O=C(OCc1nnc(-c2ccccc2)o1)c1ccccc1	-2	4	-1	-15	43*	8
COCC(=O)N1C[C@@H](C)[C@@H](OC)CN(C)C(=O)c2ccc(NC(=O)NC(C)C)cc2OC[C@H]1C	5	4	.	-7	0	.
COc1ccc2c(c1)C(=O)N1[C@H]3c4cc(Cl)ccc4OC[C@@H]3[C@H](c3ccccc3)[C@]1(C)C(=O)N2	49	4	28	-1	.	49
CC1(C)C2CCC1(C)C(OCC[N+](C)(C)CC(=O)OC1CCCCC1)C2 (centres undefined)	15	-11	51	-2	0	74*
Cc1ccc(S(=O)(=O)Nc2ccc3c(c2)C(=O)N([C@@H](C)CO)C[C@@H](C)[C@H](CN(C)C(=O)c2ccncc2)OCCCC[C@@H](C)O3)cc1	3	-6	-1	-12	0	0[16.7 µM]
Cc1nc(SCc2nc3cc(Cl)c(F)cc3[nH]2)c2oc3ccccc3c2n1	9	.	87*	-1	0	66*
Cc1cc(N2CCN(C)CC2)ccc1NC(=O)c1c2c(nc3ccccc13)CCN(Cc1ccccc1)C2	.	.	.	69*	.	.
CC(=O)Nc1ccc(CNc2nc(NC(C)C)nc3cc(-c4ccccc4)sc23)cc1	60*	9	73*	10	0	-23
COc1ccc(NC(=O)Nc2ccc3c(c2)C(=O)N([C@@H](C)CO)C[C@H](C)[C@H](CN(C)S(=O)(=O)c2ccc(Cl)cc2)O3)cc1	6	.	.	-2	1	66*[16.7 µM]
COC(=O)C[C@@H]1C=C[C@@H](NC(=O)c2ccccc2)[C@@H](CO)O1	0	.	-22	-3	0	10[16.7 µM]
O=C(C[C@@H]1CC[C@H]2[C@@H](COC[C@@H](O)CN2S(=O)(=O)c2cccc(Cl)c2)O1)Nc1ccccc1	-5	-14	11	-4	1	.
